In BindingDB's records for PubMed 35349261 (Hospital Regional Universitario, 2022):

Target: T1, Glucagon-like peptide 1 receptor (Rattus norvegicus, UniProt P32301)
T1 sequence (P32301 whole entry): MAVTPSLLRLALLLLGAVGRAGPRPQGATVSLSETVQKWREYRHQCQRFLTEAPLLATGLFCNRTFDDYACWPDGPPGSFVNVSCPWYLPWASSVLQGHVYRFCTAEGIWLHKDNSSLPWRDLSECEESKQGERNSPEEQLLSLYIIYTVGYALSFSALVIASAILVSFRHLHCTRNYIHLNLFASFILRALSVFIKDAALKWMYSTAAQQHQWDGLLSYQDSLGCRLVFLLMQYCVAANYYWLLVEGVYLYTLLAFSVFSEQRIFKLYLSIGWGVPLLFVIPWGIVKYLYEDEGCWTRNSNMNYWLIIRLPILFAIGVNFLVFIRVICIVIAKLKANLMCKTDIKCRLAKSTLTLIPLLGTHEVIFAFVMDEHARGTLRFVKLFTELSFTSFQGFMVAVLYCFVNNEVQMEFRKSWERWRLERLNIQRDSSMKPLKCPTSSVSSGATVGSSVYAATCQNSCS
Assay: Positive allosteric modulator activity at GLP-1R in rat INS1 beta-cells assessed potentiation of GLP-1(7-36)NH2 induced insulin secretion at 0.1 nM incubated for 30 mins in presence of exendin(9-39)NH2 by ELISA
Summary of the method: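 Rat INS-1E cells in RPMI 1640 with 10% fetal calf serum at 37 °C, 7.5% CO2. Cells were detached, washed and plated at 100,000 cells/well, then held in glucose-free medium for 1.5 h. […] Insulin in the medium was read by ELISA; data are triplicate.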

IC50: 6.3 nM
SMILES: FC(F)(F)c1ccc(-c2noc(CN3CCCC(CN4CCOCC4)C3)n2)cc1 (stereo unspecified)
